Bioassay records deposited in PubChem BioAssay by several laboratories.
A selection: hits, their analogues and other compounds. The true share with any hit is near 2.6%.
SENP8 block-1: SENP8 protease inhibition. purified SENP8, Z-RLRGG-aminoluciferin cleavage, luminescence. inhibition, % at 10 µM. Q96LD8. AID 2540. 330,000 tested, 1.2% active; in the data active = inhibition above about 50%
Target sequence (Q96LD8 whole entry, looked up): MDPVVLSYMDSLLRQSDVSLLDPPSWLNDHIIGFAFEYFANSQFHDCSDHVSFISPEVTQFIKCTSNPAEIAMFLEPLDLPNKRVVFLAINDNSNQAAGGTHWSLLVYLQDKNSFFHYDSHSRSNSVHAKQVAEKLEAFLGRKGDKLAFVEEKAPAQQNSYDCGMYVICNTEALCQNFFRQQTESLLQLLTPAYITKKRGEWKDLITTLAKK
SENP1 inh: SENP1 (human) catalytic domain inhibition; AID 624204; recombinant SENP1 catalytic domain, CyPet-SUMO1-YPet FRET cleavage; 360,000 tested, 0.21% active; Q9P0U3; inhibition, % at 10 µM;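 active = inhibition at least 30% at 10 µM, raw YFP signal under a set limit, fluorescence ratio 0.5 to 1.5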;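 note: 0% = enzyme with DMSO and 100% = no enzyme wells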
Target sequence (Q9P0U3 419-644 limits assumed): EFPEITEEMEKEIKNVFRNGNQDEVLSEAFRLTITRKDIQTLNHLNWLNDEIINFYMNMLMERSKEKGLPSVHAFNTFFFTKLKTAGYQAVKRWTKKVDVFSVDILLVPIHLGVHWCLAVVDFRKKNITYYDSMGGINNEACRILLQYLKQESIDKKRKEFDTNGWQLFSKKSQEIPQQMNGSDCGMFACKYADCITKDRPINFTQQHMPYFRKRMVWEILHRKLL
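Test system: human SENP1 catalytic domain; medium: Tris pH 8 buffer plus EDTA, NaCl, BME, BSA, NP40, catalase; incubation: 50 min reaction at room temperature; technique: FRET, CFP and YFP emission; controls: no-enzyme low control and enzyme-plus-DMSO high control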
SENP6 inh: blocks the human protease SENP6 | AID 2599 | inhibition, % at 10 µM | 330,000 tested, 1.8% active | Recombinant SENP6 catalytic domain, aminoluciferin luminescence;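 active = inhibition above about 50% at the single tested dose, limit read from the data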;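 note: plate controls were DMSO wells with enzyme for no effect and DMSO wells lacking enzyme for full effect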
SENP8 block-2: SENP8 (human) protease inhibition; Q96LD8; recombinant SENP8, Nedd8 substrate fluorescence; inhibition, % at 20 µM; 360,000 tested, 0.64% active; AID 602440; in the data active = inhibition mostly above about 40%, no sharp cut-off; inactive = mostly below about 27%
SENP7 inh: blocks the human protease SENP7. inhibition, % at 5 µM. recombinant SENP7, Z-RLRGG-aminoluciferin luminescence, 40 min. 330,000 tested, 1.5% active. AID 434973. Q9BQF6;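 active = inhibition above about 50% at the single test dose, limit read from the data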;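 note: plate controls were DMSO with enzyme for no effect and no enzyme buffer wells for full effect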
Platelet DG rel: modulates dense granule release in human platelets. human platelet-rich plasma, SFLLRN dense granule ATP release, luminescence. 300,000 tested, 0.22% active. inhibition, %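 (compounds screened at 7.5 µM in platelet-rich plasma)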;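 active = mean replicate score, as percent of positive control, at or above 50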
SENP8 conf: confirmation of human SENP8 protease inhibitors | shares compounds with SENP7 inh | Recombinant SENP8, Z-RLRGG-aminoluciferin luminescence, 60 min | inhibition, % at 12.5 µM | 6,200 tested, 40% active | AID 488912;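 active = mean inhibition across replicates above about 50%, limit read from the data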
SENP6 confirm: confirmation of human SENP6 protease inhibitors; shares compounds with SENP7 inh; recombinant SENP6, Z-RLRGG-aminoluciferin luminescence; inhibition, % at 12.5 µM; 6,200 tested, 58% active
SENP7 conf: human SENP7 inhibition, confirmed. shares compounds with SENP7 inh. recombinant SENP7, Z-RLRGG-aminoluciferin luminescence, 40 min. inhibition, % at 12.5 µM. 6,200 tested, 69% active. AID 488917
Casp3 select: selectivity test for SENP inhibitors: human caspase-3 inhibition; shares compounds with SENP7 inh; purified caspase-3, Z-DEVD-aminoluciferin luminescence, 60 min; inhibition, % at 12.5 µM; 6,200 tested, 60% active;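 active = mean inhibition above about 50%, limit read from the data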;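 note: plate controls were enzyme with DMSO for no effect and wells without caspase-3 for full effect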
Luc interf: interferes with luciferase luminescence in SENP counter-screen. shares compounds with SENP7 inh. Pre-incubated SENP8/Z-RLRGG-aminoluciferin, luciferase luminescence interference. inhibition, % at 12.5 µM. 6,200 tested, 39% active;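 active = mean inhibition above about 50% when retested at one dose, limit read from the data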;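 note: plate controls were DMSO wells with completed reaction for no effect and substrate without enzyme for full effect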
The depositor's hits bear a star; ? = inconclusive; . = not tested or not shown.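 Rule for the calls, unless noted: active = mean inhibition above about 50% in the one-dose retest (limit read from the data); inactive = the rest.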

SMILES | SENP8 block-1 | SENP1 inh | SENP6 inh | SENP8 block-2 | SENP7 inh | Platelet DG rel | SENP8 conf | SENP6 confirm | SENP7 conf | Casp3 select | Luc interf
O=C(/C=C/Nc1ccc(Nc2ccccc2)cc1)c1cccs1 | . | 57.9 | . | 16.5 | . | -1.0 | . | . | . | . | .
O=c1c2ccc(F)cc2sn1-c1ccccc1 | . | 1.1 | . | 9.6 | . | . | . | . | . | . | .
Oc1ccccc1OCc1nc2ccccc2s1 | 69.6* | 2.4 | 82.2* | 9.6 | 80.9* | 1.7 | -4.5 | 76.1* | 93.6* | 78.2* | 80.0*
COc1ccccc1-c1noc(-c2cccs2)n1 | 59.1* | 2.3 | 76.5* | 15.9 | 68.2* | 0.1 | 77.5* | 78.2* | 91.7* | 78.0* | 79.9*
O=C(/C=C/c1ccc(Cl)c(Cl)c1)N1CCc2ccccc21 | -12.4 | 1.4 | 9.2 | 15.3 | 66.4* | 1.2 | -12.6 | -8.0 | -6.5 | 8.0 | 0.6
CC1CCN(C(=O)Nc2ccc3nsnc3c2)CC1 | -3.5 | 21.5 | -11.4 | -316.0 | 0.5 | -6.2 | . | . | . | . | .
Cc1ccc(CNC(=O)CCC(=O)Nc2nnc(C)s2)cc1 | 0.3 | 2.5 | -12.8 | 15.3 | 5.7 | -9.1 | . | . | . | . | .
Cc1cc(C(=O)N/N=C/c2ccccc2)c(C)o1 | 34.4 | 1.0 | 47.2 | 20.7 | 73.6* | 3.6 | 59.3* | 57.3* | 84.8* | 83.2* | 60.4*
Clc1ccc2oc(-c3ccccn3)nc2c1 | 28.2 | 13.9 | 66.6* | -41.7 | 56.8* | 2.6 | 32.9 | 56.4* | 85.5* | 77.7* | 31.1
Clc1ccc(-c2nc3ncccn3c2Nc2ccc3c(c2)OCO3)cc1 | 0.2 | 15.8 | -13.3 | 7.4 | 4.1 | 0.3 | . | . | . | . | .
Oc1[nH]c2ccccc2c1N=Nc1ccc(F)cc1 | 68.8* | -8.4 | 78.3* | 23.2 | 89.2* | 7.4 | -17.6 | 64.5* | 66.9* | 25.7 | -5.5
Cc1ccc(/C=C/c2nc3ccccc3s2)s1 | 85.7* | -1.7 | 91.6* | -114.3 | 9.6 | 14.9 | 97.4* | 100.1* | 103.2* | 95.2* | 78.0*
Cc1occc1C(=O)N/N=C/C=C/c1ccc(N(C)C)cc1 | 38.9 | -28.6 | 49.7 | -386.2 | 46.0 | -2.0 | . | . | . | . | .
Cc1ccccc1-c1nnc(-c2ccc(Br)cc2)o1 | 33.4 | 1.0 | 75.4* | 2.1 | 66.7* | -1.6 | 13.6 | 12.8 | 21.9 | 29.6 | 7.1
Cc1ccc2cc(NC(=O)CC(CC(=O)O)c3ccccc3)ccc2n1 (stereo unspecified) | 8.1 | 1.8 | -20.7 | -17.0 | 6.5 | 2.0 | . | . | . | . | .
O=C(O)c1ccc(-c2nnc(-c3cccc(Br)c3)o2)cc1 | -7.9 | 1.9 | 92.9* | 6.7 | -6.1 | -0.9 | 88.9* | 89.9* | 92.8* | 97.8* | 19.3
C=C[C@@]1(C)CC(=O)[C@]2(O)[C@@]3(C)[C@@H](O)CCC(C)(C)[C@@H]3[C@H](OC(C)=O)[C@H](O)[C@@]2(C)O1 | -7.8 | 0.8 | -12.6 | 4.8 | -8.9 | ? | . | . | . | . | .
CCn1c(SCC(=O)NC2CCCC2)nnc1C(C)C | -0.5 | -2.0 | 4.5 | 4.4 | 5.5 | -3.9 | . | . | . | . | .
Cc1ccc2[nH]c(O)c(N=Nc3ccccc3C)c2c1 | -15.6 | 16.1 | -38.4 | -47.3 | -6.0 | 11.4 | . | . | . | . | .
CCC(C)(C)NC(=O)C(C(C)C)N(CC1CCCO1)C(=O)CNS(=O)(=O)c1ccccc1 (stereo unspecified) | 6.9 | 0.8 | 14.4 | 5.9 | 12.3 | -0.5 | . | . | . | . | .
Cn1c(SCc2ccc(C#N)cc2Cl)nc2ccccc21 | 68.8* | -0.5 | 75.4* | 16.0 | 80.0* | 4.0 | 8.0 | 75.9* | 56.7* | 24.2 | 10.2
O=C(O)c1cc(/C=C/c2ccc(N3CCOCC3)c([N+](=O)[O-])c2)nc2ccccc12 | 52.6* | -22.2 | 76.8* | -104.2 | 62.9* | 11.3 | 73.0* | 68.3* | 91.1* | 81.0* | 71.4*
